{"data": "Experimental data of several laboratories", "note": "Each line is one published result; the experiments were not run side by side. pIC50: −log10 of the molar value."}
{"SMILES": "COc1ccc2c(c1)CN(C(=O)CCN1CCC(Cc3ccccc3)CC1)CC[S@@+]2[O-]", "system": "male human, plasma", "conditions": "intravenous, 0.01 mg/kg, healthy volunteers", "quantity": "AUC(0-t)", "result": "45.2 ng·h/mL"}
{"SMILES": "CC(C)C[C@H](NC(=O)[C@H](Cc1ccccc1)NC(=O)c1cnccn1)B(O)O", "target or system": "CHP-212", "assay": "cell growth or viability, SRB", "conditions": "4.572 nM", "quantity": "viability", "result": "102%"}
{"SMILES": "O=C(O)COc1cccc(-c2nc(Nc3ccc4[nH]ncc4c3)c3ccccc3n2)c1", "target or system": "Organic anion transporter 3 (SLC22A8, Homo sapiens, UniProt Q8TCC7)", "assay": "transporter uptake, inhibitor, radiometric", "quantity": "pIC50", "result": 4.80}
{"SMILES": "O=C(COc1ccc(Cl)cc1)NC12CC(c3nnc([C@H]4C[C@@H](OC(F)(F)F)C4)o3)(C1)C2", "system": "human, plasma", "conditions": "oral, 260 mg, multiple doses, once daily, steady state, healthy volunteers", "quantity": "AUC", "result": "296 µM·h"}
{"SMILES": "CNC(=O)c1cc(Oc2ccc(NC(=O)Nc3ccc(Cl)c(C(F)(F)F)c3)cc2)ccn1", "target or system": "WISH", "assay": "cell growth or viability, MTT", "conditions": "3.125 µM, 24 h", "quantity": "viability", "result": "86.2%"}
{"SMILES": "CC(=O)O[C@H]1C(=O)[C@@]2(C)[C@H]([C@H](OC(=O)c3ccccc3)[C@]3(O)C[C@H](OC(=O)[C@H](O)[C@@H](NC(=O)c4ccccc4)c4ccccc4)C(C)=C1C3(C)C)[C@]1(OC(C)=O)CO[C@@H]1C[C@@H]2O", "target or system": "CHP-212", "assay": "cell growth or viability, SRB", "conditions": "1.524 nM", "quantity": "viability", "result": "89.8%"}
{"SMILES": "CC(C)n1c(C2CCNCC2)nc2c([N+](=O)[O-])c(Br)c(Br)cc21", "system": "human, plasma", "conditions": "oral, 100 mg, patients", "quantity": "AUC(0-t)", "result": "952 ng·h/mL"}
{"SMILES": "COc1ccc(F)cc1C(=O)NCc1ccc(-c2nn([C@@H](C)C(F)(F)F)c(N)c2C(N)=O)cc1", "system": "male human, plasma", "conditions": "oral, 200 mg, single dose", "quantity": "AUC(0-inf)", "result": "105000 ng·h/mL"}
{"SMILES": "NCc1cc2c(cc1F)C(=O)N(C1CCC(=O)NC1=O)C2 (stereo not shown)", "system": "male cynomolgus monkey, plasma", "conditions": "oral, 0.3 mg/kg, 2 h", "quantity": "concentration", "result": "1.07 ng/mL"}
{"SMILES": "CC(=O)N(C)[C@H]1CCN(C(=O)c2cnc3c(c2)C[C@](C)(c2ccc(F)cc2)N3)C1", "system": "male human, plasma", "conditions": "oral, 30 mg, multiple doses, once daily, steady state", "quantity": "AUC(0-t)", "result": "3.63 µM·h"}
